Results as given in PubChem BioAssay.
Results filed as inconclusive are left out. Calls of active or inactive are those of the source.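 Rule for the calls, unless noted: active = viability at or below 27.92% in each of two runs, the all-compound median minus 4 SD; inconclusive = no clear call, values can overlap the other calls; inactive = the rest.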

What was measured:
[1] = OD615 S. cerevisiae growth inhibition, permissive medium, pilot counter-assay, permissive growth control for S. cerevisiae lifespan shortening project (AID 705;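 active = growth inhibition above 25% in both replicates, a cutoff set 3 SD above the mean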); settings: OD615, 24 h, at 10 µM, stronger effect = higher value
In short: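 System: Engineered DeaD yeast | Buffer or medium: SC raffinose/galactose permissive medium | Doses: 10 µM single dose, 0.25% DMSO | Times: 24 h exposure, 30 °C | Measured by: OD615 turbidity read | Read-out: Yeast growth inhibition indicated by reduced 24 h OD615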

[2] = Restrictive medium S. cerevisiae growth inhibition, OD615, pilot screen of yeast lifespan reduction project, restrictive growth control (AID 706;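 active = growth inhibition above a set limit, 3 SD over mean compound inhibition, in both replicates, cut at about 43% in these data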;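 note: modified DeaD lifespan yeast strain shifted to restrictive glucose medium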); settings: OD615, 48 h, at 10 µM, stronger effect = higher value
In short: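 Assay system: engineered S. cerevisiae DeaD strain; Buffer or medium: CSMM-D glucose medium; Dosing: 10 µM compound, 0.25% DMSO; Times: cell pre-growth 4 h, compound exposure 48 h, 30 °C; Detection: absorbance (optical density) measured at 615 nm.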

[3] = viability gain of MRP-1-high H69AR cells under doxorubicin, pilot screen, MRP-1 activator project, CellTiter-Glo, duplicate (AID 807;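 active = viability increase at or above a cutoff of the median across tested compounds plus 3 SD, cut at about 8.5% in these data, passing the limit was not always enough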;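 note: compound pretreatment 18-22 h then 72 h combined with doxorubicin; 0% = doxorubicin alone and 100% = vehicle without doxorubicin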); settings: H69AR viability with doxorubicin, CellTiter-Glo luminescence; at 10 µM; stronger effect = higher value
[4] = growth suppression of beta-catenin knockout HCT116, pilot screen, human colon tumor cells (AID 823;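 active = cell viability at or below a set limit in both duplicate runs, the limit being the all-compound median minus 4 SD, cut at about 23% in these data, passing the limit was not always enough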;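 note: 0% = wells killed by 20 µM Hyamine and 100% = untreated DMSO cell wells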); settings: CellTiter-Glo, 60 h, at 10 µM, stronger effect = lower value
[5] = growth suppression of PTEN-deleted HCT116, pilot screen, cell-based, HCT116 clonal line, CellTiter-Glo (AID 824); settings: 60 h, at 10 µM, stronger effect = lower value;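 note: 0% = 20 µM Hyamine control and 100% = vehicle cell control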
[6] = inhibitors of the yeast RAM network, pilot screen, dse1pr::URA3 reporter, 5-FOA selection (AID 869;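 active = inhibition over a set limit, the all-compound mean plus 3 SD, in both replicate runs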;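 note: 0% = DMSO wells with no growth and 100% = 10 µM 1-NA-PP1 with full growth; RAM network block rescues cells from 5-FOA so hits raise OD615 growth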); settings: S. cerevisiae dse1pr::URA3 5-FOA growth, OD615, 2 d; at 10 µM; stronger effect = higher value; strain carries analog-sensitive mutant Cbk1 kinase
[7] = RAM signaling pathway blockade in yeast – S. cerevisiae, Pdr1DBD-CYC8 efflux-inhibited sensitized strain, primary screen (AID 1298;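 active = RAM network inhibition above 8.4% in each of two replicates, 3 SD over the compound average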;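 note: 0% = DMSO untreated cells without growth and 100% = 10 µM 1-NA-PP1 full growth; higher means more yeast growth rescued from 5-FOA killing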); settings: S. cerevisiae cbk1-as DSE1-URA3 strain, 5-FOA growth OD615, 2 d; at 50 µM; stronger effect = higher value

O=C(Cn1c(=O)oc2cc(S(=O)(=O)N3CCCC3)ccc21)N1CCN(c2ccccn2)CC1
inactive: growth inhibition [1] 4.62% | growth inhibition [2] 6.56% | viability increase [3] 0.96% | viability [4] 90% | viability [5] 92.5% | inhibition [6] 2.1% | RAM network inhibition [7] 6.22%

CC1CCN(C(=O)CSc2ccc3nnc(-c4cccc(F)c4)n3n2)CC1
inactive: growth inhibition [1] -0.835% | growth inhibition [2] -0.735% | viability increase [3] -3.12% | viability [4] 79.5% | viability [5] 81.3% | inhibition [6] 0.67% | RAM network inhibition [7] -1.03%

Cc1sc2nc3ccc(N4CCCC4)nn3c(=O)c2c1C
inactive: growth inhibition [1] -0.905% | growth inhibition [2] 18.9% | viability increase [3] -2.12% | viability [4] 70.1% | viability [5] 75% | inhibition [6] 0.845% | RAM network inhibition [7] 2.93%

Cc1ccccc1NC(=O)CCn1c(=O)oc2ccccc21
inactive: growth inhibition [1] -3.42% | growth inhibition [2] -26.5% | viability increase [3] -1.87% | viability [4] 101% | viability [5] 91.3% | inhibition [6] 1.54% | RAM network inhibition [7] 3.96%

CC1CCN(C(=O)c2ccc(NC(=O)C3CCCO3)cc2)CC1 (centres undefined)
inactive: growth inhibition [1] -31.4% | growth inhibition [2] -18.3% | viability increase [3] -0.41% | viability [4] 96.4% | viability [5] 94.3% | inhibition [6] 1.26% | RAM network inhibition [7] 3.59%

O=C(CSc1ncccn1)NCCc1ccccc1
inactive: growth inhibition [1] -4.5% | growth inhibition [2] 2.61% | viability increase [3] -1.26% | viability [4] 96% | viability [5] 97.2% | inhibition [6] 2.3% | RAM network inhibition [7] 2.5%

COC(=O)C1CCN(C(=O)c2ccccc2NC(C)=O)CC1
inactive: growth inhibition [1] -12% | growth inhibition [2] -16.4% | viability increase [3] -0.52% | viability [4] 101% | viability [5] 99.6% | inhibition [6] -0.23% | RAM network inhibition [7] 2.21%

CSC1=NCCN1C(=O)Cc1ccc(F)cc1
inactive: growth inhibition [1] -0.72% | growth inhibition [2] 0.85% | viability increase [3] 2.96% | viability [4] 105% | viability [5] 103% | inhibition [6] 0.725% | RAM network inhibition [7] 4.04%

O=C1CC(c2ccco2)CC(O)=C1C=NCCO (centres undefined)
inactive: growth inhibition [1] -12.7% | growth inhibition [2] -1.73% | viability increase [3] 0.27% | viability [4] 104% | viability [5] 105% | inhibition [6] 1.79% | RAM network inhibition [7] 3.26%

Oc1ccccc1-c1nnc(COc2ccccc2)o1
inactive: growth inhibition [1] -1.18% | growth inhibition [2] 14.6% | viability increase [3] -1.43% | viability [4] 72.2% | viability [5] 75.5% | inhibition [6] 1.24% | RAM network inhibition [7] 5.2%

COc1ccc(CCNC(=O)COC(=O)c2cnc(C)cn2)cc1OC
inactive: growth inhibition [1] -8.52% | growth inhibition [2] -14.6% | viability increase [3] 1.73% | viability [4] 106% | viability [5] 100% | inhibition [6] 0.395% | RAM network inhibition [7] 2.42%

CCc1ccc(N2C(=O)c3sc4nnc(C)c(=O)n4c3C2=O)cc1
inactive: growth inhibition [1] -19.9% | growth inhibition [2] -7.66% | viability increase [3] -1% | viability [4] 87.9% | viability [5] 76.9% | inhibition [6] 1.4% | RAM network inhibition [7] 0.21%

O=C(CSc1nc2ncccc2[nH]1)NCc1ccccc1
inactive: growth inhibition [1] 0.36% | growth inhibition [2] 13.3% | viability increase [3] -0.06% | viability [4] 101% | viability [5] 86.9% | inhibition [6] 3.13% | RAM network inhibition [7] 3.93%

COc1cccc(-c2nc(CS(=O)CC(=O)NCc3ccccc3)c(C)o2)c1 (centres undefined)
inactive: growth inhibition [1] -9.55% | growth inhibition [2] -15.4% | viability increase [3] 1.16% | viability [4] 99.5% | viability [5] 96.2% | inhibition [6] 1.11% | RAM network inhibition [7] 4.44%

Cc1ccc(C(=O)COC(=O)c2cnccn2)cc1
inactive: growth inhibition [1] -15.1% | growth inhibition [2] -10.8% | viability increase [3] -1.61% | viability [4] 104% | viability [5] 97.8% | inhibition [6] 2.19% | RAM network inhibition [7] 1.61%

Cc1nc(SCC(=O)NCc2ccco2)c2oc3ccccc3c2n1
inactive: growth inhibition [1] -0.535% | growth inhibition [2] 1.3% | viability increase [3] -2.69% | viability [4] 95.2% | viability [5] 94% | inhibition [6] 0.86% | RAM network inhibition [7] 2.53%

CC(=O)Nc1nnc(-c2ccc3c(c2)CCCC3)o1
inactive: growth inhibition [1] -12.7% | growth inhibition [2] 3.68% | viability increase [3] -0.69% | viability [4] 95% | viability [5] 88.3% | inhibition [6] 1.36% | RAM network inhibition [7] 4.21%

O=C(CN1C(=O)c2ccccc2C1=O)Nc1cccc2cccnc12
inactive: growth inhibition [1] -14.6% | growth inhibition [2] -12.1% | viability increase [3] -1.1% | viability [4] 104% | viability [5] 106% | inhibition [6] 0.36% | RAM network inhibition [7] 5.82%

COc1cc(C2C3=C(CC(c4ccco4)CC3=O)Nc3ccccc3N2C(C)=O)cc(OC)c1OC (centres undefined)
inactive: growth inhibition [1] -0.74% | growth inhibition [2] 8.4% | viability increase [3] -3.38% | viability [4] 91.8% | viability [5] 89% | inhibition [6] 1.3% | RAM network inhibition [7] 6.7%

COc1cc(OC)cc(-c2cc(NC(C)=O)n[nH]2)c1
inactive: growth inhibition [1] -4.33% | growth inhibition [2] 6.38% | viability increase [3] -3.17% | viability [4] 90.8% | viability [5] 91.3% | inhibition [6] 0.965% | RAM network inhibition [7] 4.1%

CCCCC(=O)Nc1ccc2c(c1)C(=O)NC2=O
inactive: growth inhibition [1] -2.94% | growth inhibition [2] -3.99% | viability increase [3] 0.07% | viability [4] 101% | viability [5] 94.5% | inhibition [6] 2.62% | RAM network inhibition [7] 2.45%

COc1ccccc1N1CCN(Cc2cc(Br)c(O)c3ncccc23)CC1
inactive: viability increase [3] -6.58% | inhibition [6] -0.8% | RAM network inhibition [7] -1.73%
active: growth inhibition [1] 96.8% | growth inhibition [2] 98.6% | viability [4] 6.37% | viability [5] 6.17%

Cn1c(NC(=O)c2cccs2)cc(=O)n(C)c1=O
inactive: growth inhibition [1] 7.14% | growth inhibition [2] 0.885% | viability increase [3] -1.55% | viability [4] 107% | viability [5] 95.5% | inhibition [6] 0.13% | RAM network inhibition [7] -1.35%

Cc1cccc(OCc2nc(C#N)c(N3CC(C)CC(C)C3)o2)c1 (centres undefined)
inactive: growth inhibition [1] 0.505% | growth inhibition [2] -2.89% | viability increase [3] 3.8% | viability [4] 63.5% | viability [5] 65.3% | inhibition [6] 1.85% | RAM network inhibition [7] 5.88%

CCC(=O)NC(c1ccccc1)c1nc2ccccc2[nH]1 (centres undefined)
inactive: growth inhibition [1] -12.9% | growth inhibition [2] -14.2% | viability increase [3] -0.96% | viability [4] 100% | viability [5] 97.4% | inhibition [6] 1.48% | RAM network inhibition [7] 0.62%

COc1ccc(-c2c(C)oc3cc(O)cc(O)c3c2=O)cc1OC
inactive: growth inhibition [1] -12.4% | growth inhibition [2] -5.23% | viability increase [3] -1.14% | viability [4] 109% | viability [5] 93.8% | inhibition [6] 1.01% | RAM network inhibition [7] 4.79%

CNC(=O)c1nnc(Cc2ccc(F)cc2)o1
inactive: growth inhibition [1] 2.65% | growth inhibition [2] 1.31% | viability increase [3] -0.04% | viability [4] 93.8% | viability [5] 98.9% | inhibition [6] 0.195% | RAM network inhibition [7] 2.48%

O=C1c2ccccc2CCC1C(O)c1ccccn1 (centres undefined)
inactive: growth inhibition [1] -8.87% | growth inhibition [2] -15.8% | viability increase [3] -3.89% | viability [4] 95.5% | viability [5] 99.2% | inhibition [6] 2.49% | RAM network inhibition [7] 1.24%

CCCCNC(=O)CS(=O)Cc1nc(-c2cccc(Cl)c2)oc1C (centres undefined)
inactive: growth inhibition [1] -2.86% | growth inhibition [2] 11.4% | viability increase [3] -0.78% | viability [4] 92.2% | viability [5] 97.3% | inhibition [6] 0.705% | RAM network inhibition [7] 6.02%

COc1c(C)cccc1C(=O)Nc1cc(-c2nn3c(C)nnc3s2)ccc1C
inactive: growth inhibition [1] 13.5% | growth inhibition [2] 37% | viability increase [3] -5.61% | viability [4] 73.9% | viability [5] 64.2% | inhibition [6] 2.07% | RAM network inhibition [7] 7.01%

CNC(=O)c1cc2cc(OC)ccc2n1CCN(C)C
inactive: growth inhibition [1] -8.87% | growth inhibition [2] -16.4% | viability increase [3] -3.65% | viability [4] 92% | viability [5] 87.2% | inhibition [6] 2.31% | RAM network inhibition [7] 6.18%

Cc1ccc2c(c1)N(CCCC(=O)NCc1ccc3c(c1)OCO3)C(=O)CO2
inactive: growth inhibition [1] -5.25% | growth inhibition [2] -25.1% | viability increase [3] -6.26% | viability [4] 95.4% | viability [5] 83.9% | inhibition [6] 0.43% | RAM network inhibition [7] 1.64%

CCOC(=O)c1sc(NC(=O)c2cccnc2)nc1C
inactive: growth inhibition [1] -7.2% | growth inhibition [2] -2% | viability increase [3] -3.19% | viability [4] 102% | viability [5] 97.7% | inhibition [6] 1.7% | RAM network inhibition [7] 1.1%

COc1ccccc1C(=O)Nc1ccc2oc(-c3ccc(F)cc3)nc2c1
inactive: growth inhibition [1] -2.88% | growth inhibition [2] 0.83% | viability increase [3] -2.78% | viability [4] 96% | viability [5] 96.5% | inhibition [6] 2.88% | RAM network inhibition [7] 1.85%

Brc1ccc(-c2nnc(-c3ccco3)o2)cc1
inactive: growth inhibition [1] -19.6% | growth inhibition [2] -17.3% | viability increase [3] 0.83% | viability [4] 95.1% | viability [5] 93.9% | inhibition [6] 0.93% | RAM network inhibition [7] 7.37%

Cn1c(Cn2c(=O)sc3ccccc32)nnc1SCC(=O)NCc1ccccc1
inactive: growth inhibition [1] -10.1% | growth inhibition [2] -7.48% | viability increase [3] -0.73% | viability [4] 99% | viability [5] 102% | inhibition [6] 3.87% | RAM network inhibition [7] 4.44%

O=C(Nc1ccccc1Cl)N1CCN(c2ccc3nnc(-c4ccccc4)n3n2)CC1
inactive: growth inhibition [1] 6.99% | growth inhibition [2] 29.4% | viability increase [3] -4.19% | viability [4] 79.4% | viability [5] 74.8% | inhibition [6] 0.435% | RAM network inhibition [7] 2.07%
